Assay results collected from several papers.
Protocols differ between the studies behind these lines.
Target: Inhibitor of nuclear factor kappa-B kinase subunit alpha (CHUK, Homo sapiens, UniProt O15111)
Sequence (O15111 1-745, as in one of the studies): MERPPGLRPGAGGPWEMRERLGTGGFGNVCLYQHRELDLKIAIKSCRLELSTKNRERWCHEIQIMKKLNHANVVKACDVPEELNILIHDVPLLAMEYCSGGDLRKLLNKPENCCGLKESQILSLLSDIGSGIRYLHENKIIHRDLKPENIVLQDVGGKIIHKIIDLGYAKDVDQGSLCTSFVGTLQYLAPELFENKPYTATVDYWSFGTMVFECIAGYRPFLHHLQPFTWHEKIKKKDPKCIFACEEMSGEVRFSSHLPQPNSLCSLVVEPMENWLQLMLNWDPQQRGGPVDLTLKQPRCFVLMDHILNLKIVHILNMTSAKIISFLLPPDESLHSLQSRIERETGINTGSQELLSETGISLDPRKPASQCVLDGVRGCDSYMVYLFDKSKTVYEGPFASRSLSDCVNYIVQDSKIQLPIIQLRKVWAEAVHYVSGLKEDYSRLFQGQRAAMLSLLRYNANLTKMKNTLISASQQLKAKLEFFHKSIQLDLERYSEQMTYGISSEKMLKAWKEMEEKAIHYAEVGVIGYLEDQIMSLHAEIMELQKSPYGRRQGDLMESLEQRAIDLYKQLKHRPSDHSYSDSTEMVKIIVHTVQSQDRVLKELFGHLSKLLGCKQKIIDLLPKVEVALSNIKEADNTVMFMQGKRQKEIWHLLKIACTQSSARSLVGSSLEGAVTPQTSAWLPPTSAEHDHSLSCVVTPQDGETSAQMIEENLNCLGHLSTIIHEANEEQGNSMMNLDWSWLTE

Structure (SMILES) | read-out | method | concentration | remaining binding
FC(F)(F)Oc1cccc(-c2cnc3ccc(-c4ccncc4)nn23)c1 | cell-free assay | competition with immobilised ligand | 5 µM | 39%
O=C(NCC1CCOCC1)c1n[nH]cc1NC(=O)c1c(F)cccc1F | binding | competition with immobilised ligand | 1 µM | 86%
CCC(=O)N[C@H]1CC[C@@H](C(=O)N(C)c2ccc(-c3nc4ccccc4o3)cc2)C1 | cell-free assay | competition with immobilised ligand | 1 µM | 100%
C[C@@H]1CN(c2ccc3ncc(-c4ccc5[nH]nc(C6CC6)c5c4)n3n2)C[C@H](C)O1 | binding | competition with immobilised ligand | 50 nM | 86%
Nc1c(C(=O)NCc2ccc(C(=O)NCCCC3CCCCC3)cc2)cnn1-c1ccccc1 | cell-free assay | competition with immobilised ligand | 0.1 µM | 100%
N[C@H]1CCN(c2nccc(-c3cnn4ncccc34)n2)C1 | binding |  | 1 µM | 82%
Cc1cnc(Nc2ccc(C(=O)N3CCC(N4CCCC4)CC3)cc2)nc1-c1cc2ccccc2s1 | binding | competition with immobilised ligand | 1 µM | 1.3%
O=C(Nc1ccc(Oc2ccc(F)cc2)cc1)N1CCc2ncccc2[C@H]1c1ccc(F)cc1 | cell-free assay | competition with immobilised ligand | 1 µM | 100%
Cc1cnn2ncc(-c3ccnc(N(C)C)n3)c2c1 | binding |  | 1 µM | 69%
Cn1cc(Cl)c2c(Oc3c(F)cc(Nc4cc(Cl)nc(N)n4)cc3F)ccnc21 | cell-free assay | competition with immobilised ligand | 0.1 µM | 85%
O=C(c1ccc(Nc2nccc(-c3cc4ccccc4s3)n2)cc1)N1CCC(N2CCCC2)CC1 | binding | competition with immobilised ligand | 1 µM | 0.2%
CC1CCCN1c1nccc(-c2cnn3ncccc23)n1 (stereo not shown) | binding |  | 1 µM | 86%
c1cncc(-c2cccc(Nc3nccc(NC4CCCCC4)n3)c2)c1 | binding | competition with immobilised ligand | 10 µM | 87%
CS(=O)(=O)c1cc(C2(NC(=O)c3cncc4c3cnn4-c3ccc(F)cc3)CC2)ccn1 | cell-free assay | competition with immobilised ligand | 1 µM | 100%
C[C@H]1CCN(c2nccc(-c3cnn4ncccc34)n2)C1 | binding |  | 1 µM | 62%
Nc1ncc2c(n1)-c1c([nH]c3ccc(C#CC4CC4)cc13)CCCC2 | binding | competition with immobilised ligand | 1 µM | 98%
COc1cnc(Nc2cccc(S(N)(=O)=O)c2)nc1N1CCN(c2ccccc2)CC1 | binding | competition with immobilised ligand | 1 µM | 89%
CC1=C(C#N)C(c2ccc3c(c2)c(NC(=O)c2ccccc2C)nn3C)C(C#N)=C(C)N1 | cell-free assay | competition with immobilised ligand | 1 µM | 77%
c1cnn2ncc(-c3ccnc(N4CCC45COC5)n3)c2c1 | binding |  | 1 µM | 35%
CNC(=O)[C@@H]1CC[C@@H](n2c(-c3ccc4cnccc4c3)nc3ccc(C(=O)NCc4cccc(C(N)=O)c4)cc32)C1 | binding | competition with immobilised ligand | 1 µM | 100%
C=CC(=O)N1CCC(C(=O)NCC(=O)N2CCN(c3nc(-c4cnc(N)nc4C(F)F)nc(N4CCOCC4)n3)CC2)CC1 | binding | competition with immobilised ligand | 1 µM | 71%
CN(CCCC(F)(F)F)c1nccc(-c2cnn3ncccc23)n1 | binding |  | 1 µM | 99%
O=C(c1ccc(Nc2ncc(Cl)c(-c3cc4ccccc4s3)n2)cc1)N1CCC(N2CCCC2)CC1 | binding | competition with immobilised ligand | 1 µM | 0.8%
F[C@@H]1CCN(c2nccc(-c3cnn4ncccc34)n2)C1 | binding |  | 1 µM | 100%
O=C(NS(=O)(=O)c1ccc(NCC2CCOCC2)c([N+](=O)[O-])c1)c1ccc(N2CCN(Cc3ccc(C(F)(F)F)cc3-c3ccc(Cl)cc3)CC2)cc1Oc1cnc2[nH]ccc2c1 | cell-free assay | competition with immobilised ligand | 1 µM | 81%
